# Laboratory results from ChEMBL document CHEMBL1629660, “Pharmacodynamics of tigecycline against phenotypically diverse Staphylococcus aureus isolates in a murine thigh model” (Antimicrob Agents Chemother, 2009).
# Assays:
# [1] = fAUC/MIC in community acquired methicillin-resistant Staphylococcus aureus isolate 156 infected-immunocompetent ICR mouse at 12.5 […], sc QD; assay type: functional
# Outline: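 Derived from neutropenic-mouse serum PK (HPLC, two-compartment fit) with ultrafiltration protein-binding correction, divided by modal MIC.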
# [2] = fAUC/MIC in community acquired methicillin-resistant Staphylococcus aureus isolate 156-infected neutropenic ICR mouse at 80% effective exposure index; assay type: functional
# Outline: (§1)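 Single-dose serum PK in infected neutropenic mice (sc 6.25–50 mg/kg; HPLC; two-compartment fit; AUC by trapezoidal rule; lower doses simulated). Free fraction from ultrafiltration of spiked mouse serum, in triplicate. Free exposures divided by modal MIC and plotted against 24-h log10 CFU change with a sigmoidal Emax model; EI50, EI80 and stasis values read from the fitted curves.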
# [3] = r2 for fCmax/MIC in community acquired methicillin-resistant Staphylococcus aureus isolate 156-infected neutropenic ICR mouse
# [4] = fAUC/MIC in methicillin-sensitive Staphylococcus aureus ATCC 25923-infected neutropenic ICR mouse at 80% effective exposure index; assay type: functional
# Serum = test: fAUC in serum of methicillin-sensitive Staphylococcus aureus ATCC 29213-infected neutropenic ICR mouse at 1.56 to 400 mg/kg, sc by HPLC; assay type: ADME, organism-based; set-up: dose 1.56-400 mg/kg, route subcutaneous; conditions: in vivo
# [5] = fAUC/MIC in hospital-acquired methicillin-resistant Staphylococcus aureus isolate 56-infected neutropenic ICR mouse at 80% effective exposure index; assay type: functional; outline: as §1
# [6] = fAUC/MIC in community acquired methicillin-resistant Staphylococcus aureus isolate 144-infected neutropenic ICR mouse at 50% effective exposure index; assay type: functional; outline: as §1
# [7] = Tmax in neutropenic ICR mouse infected with Staphylococcus aureus ATCC 29213 at 6.25 mg/kg, sc by HPLC; assay type: ADME, organism-based; set-up: dose 6.25 mg/kg, route subcutaneous; conditions: in vivo
# Outline: (§2)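 Neutropenic female ICR mice (cyclophosphamide 150 and 100 mg/kg ip, 4 days and 1 day before inoculation), both thighs inoculated im with ~10^7 CFU/ml of ATCC 29213. Single sc doses of 50, 25, 12.5 or 6.25 mg/kg. Cardiac blood taken from groups of six at 8–12 times over 0.5–24 h. Serum measured by HPLC (linear 0.05–5 µg/ml). Two-compartment fit by nonlinear least squares; AUC by trapezoidal rule.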
# [8] = r2 for fCmax/MIC in methicillin-sensitive Staphylococcus aureus ATCC 29213-infected neutropenic ICR mouse
# Staphylococcus aureus [9] = test: Antimicrobial activity against community acquired methicillin-resistant Staphylococcus aureus isolate 147 infected in neutropenic ICR mouse assessed as change in bacterial load after 24 hrs; assay type: functional
# Outline: (§3)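 Female ICR mice (~25 g) made neutropenic with cyclophosphamide 150 and 100 mg/kg ip, 4 and 1 days before infection. Each thigh inoculated im with 0.1 ml of ~10^7 CFU/ml from an overnight subculture. Tigecycline sc (0.2 ml) given 2 h later as single or multiple doses of 1.56–50 mg/kg, 1.56–400 mg/kg/day, 3 mice/group. Saline-injected controls. Thighs harvested at 24 h, homogenized in saline, plated on blood agar; log10 CFU change vs 0-h controls.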
# [10] = Protein binding in methicillin-sensitive Staphylococcus aureus ATCC 29213-infected neutropenic ICR mouse serum at 6.25 mg/kg, sc by HPLC; assay type: ADME, organism-based; set-up: dose 6.25 mg/kg, route subcutaneous; conditions: read-out: PB (converted)
# Staphylococcus aureus [11] = test: Antimicrobial activity against community acquired methicillin-resistant Staphylococcus aureus isolate 156 infected in neutropenic ICR mouse assessed as change in bacterial load at 3.13 […] after 24 hrs; assay type: functional; outline: as §3
# [12] = Protein binding in methicillin-sensitive Staphylococcus aureus ATCC 29213-infected neutropenic ICR mouse serum at 12.5 mg/kg, sc by HPLC; assay type: ADME, organism-based; set-up: dose 12.5 mg/kg, route subcutaneous; conditions: read-out: PB (converted)
# [13] = r2 for fT>MIC in hospital-acquired methicillin-resistant Staphylococcus aureus isolate 152-infected neutropenic ICR mouse
# Staphylococcus aureus [14] = test: Antimicrobial activity against hospital-acquired methicillin-resistant Staphylococcus aureus isolate 56 infected in neutropenic ICR mouse assessed as change in bacterial load after 24 hrs; assay type: functional; outline: as §3
# Staphylococcus aureus [15] = test: Antimicrobial activity against community acquired methicillin-resistant Staphylococcus aureus isolate 156 infected in neutropenic ICR mouse assessed as change in bacterial load after 24 hrs; assay type: functional; outline: as §3
# [16] = r2 for fT>MIC in hospital-acquired methicillin-resistant Staphylococcus aureus isolate 56-infected neutropenic ICR mouse
# [17] = r2 for fT>MIC in community acquired methicillin-resistant Staphylococcus aureus isolate 144-infected neutropenic ICR mouse
# Acinetobacter baumannii = test: Antimicrobial activity against carbapenem-intermediate,-resistant Acinetobacter baumannii assessed as decrease in bacterial count at 0.6 times of MIC after 24 hrs by time kill analysis; assay type: functional
# [18] = fAUC/MIC in methicillin-sensitive Staphylococcus aureus ATCC 25923-infected neutropenic ICR mouse at 50% effective exposure index; assay type: functional
# [19] = Tmax in neutropenic ICR mouse infected with Staphylococcus aureus ATCC 29213 at 12.5 mg/kg, sc by HPLC; assay type: ADME, organism-based; set-up: dose 12.5 mg/kg, route subcutaneous; conditions: in vivo; outline: as §2
# [20] = Protein binding in methicillin-sensitive Staphylococcus aureus ATCC 29213-infected neutropenic ICR mouse serum at 12 µg/ml by HPLC; conditions: read-out: PB (converted)
# [21] = Tmax in neutropenic ICR mouse infected with Staphylococcus aureus ATCC 29213 at 50 mg/kg, sc by HPLC; assay type: ADME, organism-based; set-up: dose 50 mg/kg, route subcutaneous; conditions: in vivo; outline: as §2
# Staphylococcus aureus [22] = test: Antimicrobial activity against community acquired methicillin-resistant Staphylococcus aureus isolate 156 infected in neutropenic ICR mouse assessed as change in bacterial load at 6.25 […] after 24 hrs; assay type: functional; outline: as §3
# [23] = fAUC/MIC in hospital-acquired methicillin-resistant Staphylococcus aureus isolate 56-infected neutropenic ICR mouse at 50% effective exposure index; assay type: functional; outline: as §1
# [24] = AUC (0 to 24 hrs) in neutropenic ICR mouse infected with Staphylococcus aureus ATCC 29213 at 6.25 mg/kg, sc by HPLC; assay type: ADME, organism-based; set-up: time < 24 hr, dose 6.25 mg/kg, route subcutaneous; conditions: plasma; outline: as §2
# [25] = r2 of fT>MIC in methicillin-sensitive Staphylococcus aureus ATCC 25923-infected neutropenic ICR mouse
# [26] = Elimination half life in neutropenic ICR mouse infected with methicillin-sensitive Staphylococcus aureus ATCC 29213 at 6.25 mg/kg, sc by HPLC; assay type: ADME, organism-based; set-up: dose 6.25 mg/kg, route subcutaneous; conditions: in vivo, read-out: beta t1/2 (converted); outline: as §2
# [27] = Tmax in neutropenic ICR mouse infected with Staphylococcus aureus ATCC 29213 at 25 mg/kg, sc by HPLC; assay type: ADME, organism-based; set-up: dose 25 mg/kg, route subcutaneous; conditions: in vivo; outline: as §2
# [28] = AUC (0 to 24 hrs) in neutropenic ICR mouse infected with Staphylococcus aureus ATCC 29213 at 50 mg/kg, sc by HPLC; assay type: ADME, organism-based; set-up: time < 24 hr, dose 50 mg/kg, route subcutaneous; conditions: plasma; outline: as §2
# [29] = fAUC/MIC in community acquired methicillin-resistant Staphylococcus aureus isolate 144-infected neutropenic ICR mouse at stasis dose; assay type: functional; outline: as §1
# [30] = Elimination half life in neutropenic ICR mouse infected with methicillin-sensitive Staphylococcus aureus ATCC 29213 at 50 mg/kg, sc by HPLC; assay type: ADME, organism-based; set-up: dose 50 mg/kg, route subcutaneous; conditions: in vivo, read-out: beta t1/2 (converted); outline: as §2
structure (smiles),measurement,setting,value
CN(C)c1cc(NC(=O)CNC(C)(C)C)c(O)c2c1C[C@H]1C[C@H]3[C@H](N(C)C)C(O)=C(C(N)=O)C(=O)[C@@]3(O)C(O)=C1C2=O [TIGECYCLINE],fAUC/MIC,[1],8.8
same,fAUC/MIC,[2],13
same,r2,[3],0.88
same,fAUC/MIC,[4],7
same,fAUC,Serum,200 ng·h/mL
same,fAUC/MIC,[5],4.2
same,fAUC/MIC,[6],2.2
same,Tmax,[7],4.8 min
same,r2,[8],0.974
same,log10CFU/ml,Staphylococcus aureus [9],1.8
same,fraction unbound,[10],0.188
same,log10CFU/ml,Staphylococcus aureus [11],0.5
same,fraction unbound,[12],0.121
same,r2,[13],0.511%
same,log10CFU/ml,Staphylococcus aureus [14],2
same,log10CFU/ml,Staphylococcus aureus [15],2.1
same,r2,[16],0.341%
same,r2,[17],0.552%
same,log10cfu,Acinetobacter baumannii,1.5
same,fAUC/MIC,[18],5
same,Tmax,[19],27 min
same,fraction unbound,[20],0.08
same,Tmax,[21],44.4 min
same,log10CFU/ml,Staphylococcus aureus [22],0.1
same,fAUC/MIC,[23],2.5
same,AUC(0-t) at 24 h,[24],4800 ng·h/mL
same,r2,[25],0.872%
same,half-life,[26],632 min
same,Tmax,[27],31.8 min
same,AUC(0-t) at 24 h,[28],49200 ng·h/mL
same,fAUC/MIC,[29],2.6
same,half-life,[30],442 min
